Only some compounds are listed: those with a hit (about 4.5% of all), similar ones and a draw of the others.
CHO parental Ca: ATP-evoked calcium signal inhibitors, parental CHO, primary screen, counter-screen for OX1R antagonist project, cell-based, fluorescence, Fluo-8 calcium dye. AID 463079, 2010. hit rate 0.63% among 330,000. inhibition, % at 5.6 µM. parental CHO-K1, ATP-induced calcium, Fluo-8 fluorescence;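 active means inhibition above that plate's mean sample inhibition plus 3 SD, cut at about 26% in these data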
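material = parental CHO cells | also added = ATP as calcium-mobilizing challenge | dosing = single point at 5.6 µM | detection = intracellular calcium via Fluo-8 no-wash fluorescent dye | read-out = % inhibition | benchmarks = low control ATP plus DMSO, high control DMSO only | repeats = one well per compound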
GPR7 antagonist: GPR7 receptor antagonists, primary screen, cell-based, fluorescence, single concentration | Neuropeptides B/W receptor type 1 (Homo sapiens), P48145 | hit rate 1.1% among 290,000 | inhibition, % at 4.4 µM | AID 1861, 2009 | GPR7-expressing cells, fluorescence antagonist assay; in the data active means inhibition above about 16%, passing the limit was not always enough;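 further: cells stimulated with the agonist NPW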
TAAR1 agonist: human TAAR1 agonists, primary screen, Fluo-8 calcium fluorescence, CHO RD-HGA16 cells. Trace amine-associated receptor 1 (Homo sapiens), Q96RJ0. hit rate 0.99% among 360,000. AID 624467, 2012. vehicle wells 0%, saturating PEA agonist 100%. activation, % at 3 µM;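 active means activation above the mean activation of all test compounds in the run plus 3 SD, cut at about 38% in these data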
Target sequence (Q96RJ0 whole entry, looked up): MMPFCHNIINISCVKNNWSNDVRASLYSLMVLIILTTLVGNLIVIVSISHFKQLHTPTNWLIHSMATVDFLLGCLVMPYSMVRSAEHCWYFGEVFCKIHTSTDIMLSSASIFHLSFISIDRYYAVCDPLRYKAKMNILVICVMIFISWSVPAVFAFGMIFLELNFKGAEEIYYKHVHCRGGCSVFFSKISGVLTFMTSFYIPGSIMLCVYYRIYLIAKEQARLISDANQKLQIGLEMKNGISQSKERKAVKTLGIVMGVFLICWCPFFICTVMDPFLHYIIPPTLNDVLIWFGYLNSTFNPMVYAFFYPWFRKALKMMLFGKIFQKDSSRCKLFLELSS
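test system = CHO RD-HGA16 cells carrying human TAAR1 plus Gα16 | schedule = 17-24 h seeding, 75 min 37 °C dye, 30 min RT | compound dosing = 3 µM single concentration | control set = DMSO and PEA EC100 | replicates = n 1 | signal = Fluo-8 fluorescence, 5 s baseline then 140 s kinetic read | measure = percent activation vs PEA EC100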
OX1R antag-1: OX1R (HCRTR1) antagonists, primary screen, fluorescence, CHO/OX1R cells, Fluo-8 calcium, orexin A. inhibition, % at 5 µM. Orexin/Hypocretin receptor type 1 (Homo sapiens), O43613. AID 434989, 2010. hit rate 0.43% among 330,000. Fluo-8 calcium fluorescence;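 active means inhibition above its plate's threshold, mean inhibition of all tested compounds on the plate plus 3 SD, cut at about 37% in these data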
Target sequence (O43613 whole entry, looked up): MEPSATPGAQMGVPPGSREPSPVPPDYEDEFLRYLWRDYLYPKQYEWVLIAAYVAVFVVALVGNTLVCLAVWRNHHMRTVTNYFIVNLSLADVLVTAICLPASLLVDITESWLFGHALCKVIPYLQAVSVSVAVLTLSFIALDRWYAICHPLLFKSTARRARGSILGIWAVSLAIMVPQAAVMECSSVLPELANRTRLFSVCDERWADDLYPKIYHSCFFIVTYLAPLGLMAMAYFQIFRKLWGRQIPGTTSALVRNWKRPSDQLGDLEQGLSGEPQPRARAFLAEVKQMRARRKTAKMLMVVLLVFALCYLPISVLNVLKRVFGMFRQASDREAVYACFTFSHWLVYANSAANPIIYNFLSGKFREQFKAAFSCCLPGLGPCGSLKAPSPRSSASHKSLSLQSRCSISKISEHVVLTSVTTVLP
TAAR1 antag: human TAAR1 antagonists, primary screen, Fluo-8 calcium fluorescence, CHO RD-HGA16 cells; Trace amine-associated receptor 1 (Homo sapiens), Q96RJ0; antagonist; inhibition, % at 3 µM; hit rate 1.5% among 360,000;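 active means inhibition above a per-plate cutoff, the mean inhibition of test compounds on that plate plus 3 SD, cut at about 49% in these data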
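Test system: hTAAR1-expressing CHO RD-HGA16 cells, Gα16-coupled; Probe or stimulus: EC80 β-phenethylamine stimulus; Compound dosing: single nominal final test compound concentration of 3 µM; Timing: 140 s kinetic read after compound, 140 s after agonist; Signal: Fluo-8 calcium-sensitive fluorescence; Measure: % inhibition of agonist calcium response; Controls: DMSO and EC80 PEA controls.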
OX1R antag-2: antagonists of human orexin 1 receptor (OX1R) | AID 485270, 2010 | Orexin/Hypocretin receptor type 1 (Homo sapiens), O43613 | inhibition, % at 6.6 µM | hit rate 1.8% among 330,000 | OX1R-expressing cells, FRET antagonist read-out; in the data active means inhibition mostly above about 38%, no sharp cut-off; inactive means mostly below about 40%
TAAR1 ag confirm: human TAAR1 agonists, retest of hits, confirmation, Fluo-8 calcium fluorescence, CHO RD-HGA16 cells; activation, % at 3 µM; hit rate 82% among 2,400; scaled: DMSO 0%, maximal phenethylamine 100%; shares compounds with TAAR1 agonist;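 active means activation above a cutoff set at the run's mean compound activation plus 3 SD, cut at about 39% in these data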
Ga16 ag counter: nonselective calcium mobilization agonists, CHO-Ga16 cells, counter-screen for hTAAR1 agonist project, cell-based, fluorescence, CHO-Ga16 parental line; shares compounds with TAAR1 agonist; Fluo-8 calcium fluorescence; normalized to maximal ATP response, DMSO zero; activation, % at 3 µM; hit rate 50% among 2,400; AID 651787, 2012;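 active means activation above the run cutoff, the mean activation over all tested wells plus 3 SD, cut at about 12% in these data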
TAAR1 desensitize: TAAR1 desensitization by agonist hits, confirmation, counter-screen for TAAR1 agonist project, cell-based, fluorescence, tachyphylaxis; CHO RD-HGA16 hTAAR1, Fluo-8 calcium, beta-PEA response inhibition; AID 651951, 2012; shares compounds with TAAR1 agonist; inhibition, % at 3 µM; hit rate 46% among 2,400;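 active means inhibition above the run cutoff, the mean inhibition of all test compounds plus 3 SD, cut at about 49% in these data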;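 further: beta-PEA stimulus applied at its EC80; loss of beta-PEA calcium signal after compound pretreatment read as receptor desensitization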
Ga16 nonsel ant: inhibition of ATP-evoked calcium response in CHO-Ga16 cells, counter-screen for TAAR1 agonist project, cell-based, fluorescence; shares compounds with TAAR1 agonist; CHO-Ga16 ATP-induced calcium, Fluo-8 fluorescence; inhibition, % at 3 µM; hit rate 39% among 2,400; AID 651952, 2012;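 active means inhibition above the plate's mean compound inhibition plus 3 SD, computed per plate, cut at about 22% in these data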
Numbers stand for hits; - = inactive; . = no result shown.

SMILES	CHO parental Ca	GPR7 antagonist	TAAR1 agonist	OX1R antag-1	TAAR1 antag	OX1R antag-2	TAAR1 ag confirm	Ga16 ag counter	TAAR1 desensitize	Ga16 nonsel ant
Cc1c(Cl)cccc1NC(=O)Cc1ccc([N+](=O)[O-])cc1	-	-	56	-	-	-	-	17	-	-
COC(=O)[C@]12CCCCC=C1N(CCc1ccc(OC)c(OC)c1)C(=O)[C@H](CC(=O)NCCCCc1ccccc1)C2	.	.	-	.	-	.	.	.	.	.
COc1ccccc1Nc1nc(N)nc(CN2CCOCC2)n1	-	-	-	-	-	-	.	.	.	.
CN(CC(=O)N1CCCCC1)S(=O)(=O)c1cccc2cccnc12	-	-	-	-	-	-	.	.	.	.
Cc1ccc(NS(=O)(=O)c2ccc(C(=O)NCC(c3ccco3)N3CCCCC3)cc2)cc1 (stereo not drawn)	-	.	90.7	-	63.1	-	72.6	32.8	-	28.3
O=C(c1ccccc1-c1ncc[nH]1)N1CCc2c([nH]c3ccccc23)C1c1ccccn1 (stereo not drawn)	-	-	-	-	-	-	.	.	.	.
Cc1ccc(S(=O)(=O)N2C[C@H]3N(C(=O)OC(C)C)N(C(=O)OC(C)C)C[C@H](OC(=O)NCc4ccccc4F)[C@@]3(O)C2)cc1	.	.	-	.	-	.	.	.	.	.
COc1ccccc1N1CCN(Cc2cc3c(cc2O)OCO3)CC1	-	-	-	-	-	-	.	.	.	.
Cc1onc(-c2ccccc2)c1C(=O)NNC(=S)NC(=O)c1ccc(Br)cc1	-	-	-	-	-	-	.	.	.	.
CCOC(=O)c1cnc(-n2nc(C)cc2C)nc1Nc1ccc(OC)cc1	-	-	-	-	-	-	.	.	.	.
O=C(Nc1ccc(Cl)cc1)c1cccs1	-	-	-	-	-	-	.	.	.	.
CCC1(c2ccc(F)cc2)NC(=O)N(CC(=O)c2cc(C)n(C3CC3)c2C)C1=O (stereo not drawn)	-	.	103	-	58	-	98	51	52	32
COc1ccc(N2CCN(C(=S)NC(C)c3ccccc3)CC2)cc1 (stereo not drawn)	-	-	-	-	-	-	.	.	.	.
CCOC(CNC(=O)CN1C(=O)COc2ccc(S(=O)(=O)N3CCCC3)cc21)OCC	-	-	-	-	-	-	.	.	.	.
CC(=O)c1ccc(NC(=O)Nc2cccc3ccccc23)cc1	.	-	-	.	-	.	.	.	.	.
CC1(C)CC[C@]2(C(=O)O)CC[C@]3(C)C(=CC[C@@H]4[C@@]5(C)CC[C@H](O[C@@H]6O[C@H](C(=O)O)[C@@H](O)[C@H](O[C@@H]7OC[C@H](O)[C@H](O)[C@H]7O)[C@H]6O)C(C)(C)[C@@H]5CC[C@]43C)[C@@H]2C1	100	.	109	111	109	-	84	66	104	95
N#Cc1cccc(NC(=O)Nc2cccs2)c1	-	-	58	-	-	-	74	16	-	27
Cc1nnn(-c2nonc2N)c1C(=O)NNC(=O)c1ccc(Cl)c(Cl)c1	-	-	55	-	-	-	72	-	-	-
CCOc1cc(/C=C2/C(=O)NN(c3cccc(Cl)c3)C2=O)ccc1O	-	-	53	-	-	-	62	18	-	-
CCOC(=O)C1=C(C)N=C2SCCC(=O)N2C1c1ccc(C(=O)OC)cc1 (stereo not drawn)	-	-	-	-	-	-	.	.	.	.
CCCCOc1ccc(CSC(=N)N)cc1Cl	-	-	100	-	-	-	109	55	61	27
CCOc1ccc(/C(C)=N/NC(=O)c2nnn(-c3nonc3N)c2-c2cccs2)cc1	-	-	119	-	-	-	117	88	-	-
CC(=O)c1ccccc1OCCOc1ccccc1C(C)=O	-	-	-	-	-	-	.	.	.	.
Cc1onc(-c2ccccc2)c1C(=O)NNC(=S)NC(=O)/C=C/c1ccccc1	-	-	136.4	-	54.9	-	148.6	125.8	89.8	61.0
Cc1cc(C)nc(OC(C(=O)O)C(OCCc2ccccc2)(c2ccc(F)cc2)c2ccc(F)cc2)n1 (stereo not drawn)	-	-	122	-	-	-	128	90	-	-
SMILES	CHO parental Ca	GPR7 antagonist	TAAR1 agonist	OX1R antag-1	TAAR1 antag	OX1R antag-2	TAAR1 ag confirm	Ga16 ag counter	TAAR1 desensitize	Ga16 nonsel ant
O=C(N/N=C/c1ccccn1)c1cccc([N+](=O)[O-])c1	-	-	-	-	-	-	.	.	.	.
COc1ccc(NC(=O)c2sccc2OS(=O)(=O)N(C)C)cc1	-	-	-	-	-	-	.	.	.	.
COc1ccccc1Nc1nc2ccc(C)cc2n2cnnc12	-	-	-	-	-	-	.	.	.	.
COc1ccc2cc(C(=O)N/N=C/c3sc4ccccc4c3O)ccc2c1	-	-	108	-	-	-	49	57	-	53
O=C(NCCc1ccc(Cl)cc1)c1ncn[nH]1	-	-	48	-	-	-	46	-	-	-
CC1Cc2ccccc2N1C(=O)CN1CCc2ccccc2C1 (stereo not drawn)	-	-	72	-	-	-	77	-	-	-
S=c1[nH]nc(C2CCCCC2)n1/N=C/c1ccc(Cl)cc1	-	-	-	-	-	-	.	.	.	.
CCc1nc2ccc(C(=O)NCCN3CCOCC3)cn2c1N(C)Cc1ccc(OC)cc1	.	.	-	.	-	.	.	.	.	.
O=C1c2ccccc2/C(=C\c2ccc(Br)s2)N1c1ccccc1	-	.	-	-	-	-	.	.	.	.
COC(=O)C1=C(C)N(Cc2cccc(C(F)(F)F)c2)C(=NCC2CC2)NC1c1cccc(Cl)c1 (stereo not drawn)	.	.	72	.	77	.	61	35	66	55
CC(C)(C)CN1CCNC(=O)C1CC(=O)N1CCOc2ccccc2C1 (stereo not drawn)	-	-	59	-	-	-	54	-	-	-
CCN1CCSc2ccc(C(=O)NCc3cc(Br)ccc3OC)cc21	-	-	-	-	-	-	.	.	.	.
Cc1ccc(C)c(C(O)c2ncc(-c3cccc(C(F)(F)F)c3)[nH]2)c1 (stereo not drawn)	.	.	66.3	.	65.7	.	58.1	45.4	-	33.1
Cc1ccc(CN2CCNC(=O)C2CC(=O)N(C)CCc2ccccc2)cc1 (stereo not drawn)	-	-	59	-	-	-	78	-	-	-
NC(=O)c1ncn([C@@H]2O[C@H](C(=O)N[C@H](Cc3c[nH]c4ccccc34)C(=O)N3CCN(CC(=O)N4CCCC4)CC3)[C@@H](O)[C@H]2O)n1	.	.	-	.	-	.	.	.	.	.
CCOC(=O)c1ccc(Nc2nc(C(=O)OCC)nc3ccccc23)cc1	-	-	-	-	-	-	.	.	.	.
